Source: PubChem BioAssay (several laboratories)
Most compounds without a hit are left out; they make up all but 5.3% or so of the library.
CSC inhib: cancer stem cell viability inhibitors, primary screen, luminescence; cancer stem cell-like cells viability; 1.1% of 300,000 active; inhibition, % at 7.5 µM; AID 2717, 2010; in the data active means inhibition above about 75%; inconclusive means no clear call, values can overlap the other calls; tested in HMLE shEcad cells
T cruzi inh: inhibitors of intracellular T. cruzi growth, primary screen, luminescence, NIH3T3 host cells; T. cruzi beta-gal in NIH3T3, 90 h; inhibition, % (test concentration not listed); 1.4% of 300,000 active; AID 1885, 2009;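 active means mean inhibition across valid replicates above about 55%, limit read from the data; inconclusive means mean below that limit but half or more replicates reach it; inactive means mean below it, under half of replicates reach it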;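 further: signal also drops with host cell toxicity which is not excluded here; 0% = plate median of DMSO wells and 100% = zero luminescence signal; higher percent means less beta-gal luminescence so fewer parasites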
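System: NIH/3T3 fibroblasts plus reporter T. cruzi. Medium: DMEM plus 2% FBS. Probe or stimulus: 5000 reporter trypomastigotes per well. Compound: single 50 nL compound addition per well in DMSO. Incubation: co-culture of at least 90 h after 3 h attachment. Detection: GalScreen β-gal luminescence, detergent lysis, 60 min. Evaluation: parasite load inhibition, %.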
Beta cell apopt: inhibitors of cytokine-induced beta cell apoptosis, primary screen, luminescence. INS-1E cytokine-induced death, ATP luminescence, 48 h; percent of positive-control rescue, neutral wells zero. protection from apoptosis, % (no concentration beside the values). 0.8% of 300,000 active;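 active means Every replicate reaches about 75%, or at least half do and their mean reaches it too, limit read from the data; inconclusive means At least half of replicates reach the limit but their mean does not; inactive means Under half of replicates reach the limit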;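 further: 0% = cytokine-treated negative control wells and 100% = positive control rescue; higher means more ATP so stronger rescue from cytokine killing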
NALP3 yeast inh: NALP3 inflammasome inhibitors in reconstituted yeast, primary screen, luminescence, uHTS | Yeast reconstituted NLRP3/ASC/caspase-1, beta-gal luminescence, 24 h | inhibition, % at 10 µM | 0.39% of 330,000 active | AID 2825, 2010;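 active means inhibition of 50% or more; inactive means inhibition below 50%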;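 further: plate controls were induced DMSO wells for no effect and uninduced yeast grown without galactose for full effect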
Calb FLC: C. albicans growth inhibition with fluconazole, primary screen, CaCi-2 strain, Alamar Blue fluorescence. growth inhibition, % (no concentration beside the values). AID 1979, 2009. 0.57% of 300,000 active. C. albicans CaCi-2 (fluconazole-resistant clinical isolate) + fluconazole, 48 h;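 active means growth inhibition above about 58% in most replicates, limit read from the data, passing the limit was not always enough; inconclusive means exactly half the replicates above a set limit; inactive means most replicates below a set limit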;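 further: all wells also contain fluconazole at 8 µg/ml as a sub-toxic cotreatment; 0% = median of DMSO wells and 100% = median of geldanamycin control wells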
Mdm2-MdmX inh: inhibitors of human Mdm2-MdmX association, primary screen, cell-based, luminescence, split luciferase, SaOS-2, uHTS; 3% of 330,000 active; inhibition, % at 8 µM; SaOS-2 split-luciferase Mdm2/MdmX complementation;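 active means inhibition of at least 50% at 8 µM in the primary screen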
Target sequence (O15151 whole entry, looked up): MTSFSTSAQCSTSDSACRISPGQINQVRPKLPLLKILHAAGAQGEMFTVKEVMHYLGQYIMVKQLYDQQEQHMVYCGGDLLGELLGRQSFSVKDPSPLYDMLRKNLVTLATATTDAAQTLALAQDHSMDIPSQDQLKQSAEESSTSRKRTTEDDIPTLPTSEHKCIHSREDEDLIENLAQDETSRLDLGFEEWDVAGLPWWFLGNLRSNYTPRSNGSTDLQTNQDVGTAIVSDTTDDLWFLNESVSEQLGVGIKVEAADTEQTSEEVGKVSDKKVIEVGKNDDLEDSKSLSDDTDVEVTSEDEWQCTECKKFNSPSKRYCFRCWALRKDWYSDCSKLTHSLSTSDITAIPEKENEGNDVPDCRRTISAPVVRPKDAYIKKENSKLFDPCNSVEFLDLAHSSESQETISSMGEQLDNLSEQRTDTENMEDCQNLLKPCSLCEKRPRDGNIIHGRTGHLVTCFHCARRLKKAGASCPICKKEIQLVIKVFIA
Target sequence (Q00987 whole entry, looked up): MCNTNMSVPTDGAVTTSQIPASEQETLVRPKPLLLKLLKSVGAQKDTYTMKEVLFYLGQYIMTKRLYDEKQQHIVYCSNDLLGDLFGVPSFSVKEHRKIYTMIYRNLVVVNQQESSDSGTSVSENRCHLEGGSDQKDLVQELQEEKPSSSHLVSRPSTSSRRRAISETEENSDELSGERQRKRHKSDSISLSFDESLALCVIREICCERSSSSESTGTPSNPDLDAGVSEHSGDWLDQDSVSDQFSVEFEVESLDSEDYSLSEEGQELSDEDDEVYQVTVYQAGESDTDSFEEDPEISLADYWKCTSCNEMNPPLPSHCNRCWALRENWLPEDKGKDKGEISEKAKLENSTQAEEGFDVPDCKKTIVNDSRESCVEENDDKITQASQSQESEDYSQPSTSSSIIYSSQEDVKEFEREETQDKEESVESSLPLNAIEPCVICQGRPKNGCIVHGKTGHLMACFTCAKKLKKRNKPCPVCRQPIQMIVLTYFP
Mdm2 MdmX conf: Mdm2-MdmX complex disruptors, retested hits, confirmation, luminescence, single concentration; shares compounds with Mdm2-MdmX inh; Mdm2-MdmX binding, luminescent assay; inhibition, % at 8 µM; 55% of 10,000 active; AID 489028, 2010; in the data active means inhibition above about 40%
FLuc counter: full-length luciferase signal inhibition, confirmation, counter-screen for Mdm2/MdmX interaction inhibitor project, cell-based, single concentration, SaOS-2; shares compounds with Mdm2-MdmX inh; SaOS-2 full-length luciferase counterscreen, luminescence; inhibition, % at 8 µM; 77% of 6,200 active; AID 504607, 2011;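 active means mean inhibition at 8 µM reaching about 37%, which flags the compound as non-specific, limit read from the data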;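 further: p53-null SaOS-2 cells with luciferase driven by a doxycycline-inducible promoter; compound on cells about two nights before reading with doxycycline added after day one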
* = called active by the depositor; ? = inconclusive; / = not tested or not shown.

SMILES	CSC inhib	T cruzi inh	Beta cell apopt	NALP3 yeast inh	Calb FLC	Mdm2-MdmX inh	Mdm2 MdmX conf	FLuc counter
COC(=O)c1ccccc1NC(=O)c1sc(=S)n(C)c1N	-1	4	-3	2	/	3	/	/
Cc1cc(S(=O)(=O)c2ccc([N+](=O)[O-])cn2)ccc1Br	98*	15	17	-1	-32	99*	99*	39*
COc1ccc(C)cc1NS(=O)(=O)c1ccc(-c2cnc(C3CC3)o2)cc1	/	9	/	-4	7	83*	52*	111*
CC1=Nc2ccc(C)cc2/C1=C/c1c(N)n2c(S(=O)(=O)C(C)C)nsc2nc1=O	/	-13	/	/	12	/	/	/
O=C(NCCN1CCN(C(=O)c2cccc(OC(F)F)c2)CC1)c1cccc(OC(F)F)c1	-12	/	-5	13	/	-5	/	/
CCN(CC)CCN(C(=O)CCS(=O)(=O)c1ccccc1)c1nc2c(C)cc(C)cc2s1	-1	53	2	44	9	51*	37	87*
c1ccc(CCn2c3ccccc3c3nnc(SCc4ccc5nonc5c4)nc32)cc1	/	49	17	7	-15	91*	63*	44*
CN(c1ccccc1)c1nc(N2CCCC2)nc(-n2ccnc2)n1	19	12	2	17	-25	22	/	/
CCOC(=O)C1=C(NC(=S)NC(=O)c2ccccc2)c2ccccc2CC1C(C)C (centres undefined)	-3	13	3	-5	-2	96*	11	/
Cc1cc(C)c2c(N)c(C(=O)c3ccc(Cl)cc3)sc2n1	34	45	12	-21	0	-15	/	/
COC(=O)C1=C(C)N(Cc2ccccc2)C(=NCc2ccc(OC)cc2)N[C@H]1c1ccccc1	12	/	4	15	/	65*	25	/
Cn1c(=O)c2c(ncn2CCCc2ccccc2)n(C)c1=O	3	-22	0	4	9	17	/	/
CC(=O)c1cccc(NC(=O)Nc2ccc3c(c2)N(C)C(=O)CS3)c1	-4	-9	0	3	-15	51*	20	/
COC(=O)CSc1nc(C)c2c(n1)CCCC2	-1	-13	-5	11	-3	0	/	/
CCN(C(=O)CSc1nc2n[nH]c(C)c2c(=N)n1-c1ccc(Cl)c(C)c1)c1cccc(C)c1	42	31	34	11	44	76*	21	/
O=[N+]([O-])c1nn(-c2ccc3c(c2)OCCO3)n(O)c1=Nc1ccc(Cl)cc1	18	55*	-6	36	6	86*	92*	51*
Cc1ccc(-c2cc(-c3ccccc3)c(C#N)c(Br)n2)cc1	0	13	6	8	15	72*	-4	/
CCc1ccc(/C=C2\SC(=S)N(CCC(=O)N3CCN(C)CC3)C2=O)cc1	56	12	-23	12	-12	40	/	/
Cc1nc2c(sc(=S)n2Cc2ccco2)c(=O)n1CC(=O)Nc1ccc(F)cc1	0	4	5	11	-16	52*	21	/
COC(=O)c1ccc(NC(=O)CCn2cccc2)cc1	-8	4	-2	32	4	26	/	/
CC(C)(C)c1ccc(C(=O)Nc2sc3c(c2C(=O)O)CCC3)cc1	15	-21	8	-12	38	38	/	/
O=C(NCCc1ccccc1F)c1ccc2c(c1)OCCO2	1	0	1	22	7	89*	92*	49*
COc1ccc(N(CC(=O)Nc2ccccc2OC)S(=O)(=O)c2ccc(NC(C)=O)cc2)cc1	63	-5	16	2	-24	53*	63*	55*
CCOC(=O)c1sc(NC(=O)c2c(C)nn(Cc3ccccc3)c2C)cc1C	/	/	88*	22	/	53*	27	/
CCOc1ccc2nc(NC(=O)c3ccccn3)sc2c1	94*	46	77*	19	-27	76*	76*	42*
SMILES	CSC inhib	T cruzi inh	Beta cell apopt	NALP3 yeast inh	Calb FLC	Mdm2-MdmX inh	Mdm2 MdmX conf	FLuc counter
COC(=O)c1cc2ccccc2n1Cc1ccc(Cl)nc1	-2	-1	-4	35	-22	11	/	/
C[C@H](CO)N1C[C@H](C)[C@@H](CN(C)S(=O)(=O)c2cccs2)Oc2ccc(NC(=O)Nc3ccc(C(F)(F)F)cc3)cc2C1=O	61	/	6	9	/	68*	-2	/
CCCCCCC(=O)N1C/C=C\C(c2ccc(OC)cc2)N(Cc2ccc(F)cc2)C(=O)[C@H]1Cc1ccccc1 (some centres undefined)	35	37	100*	8	5	72*	40	62*
O=C(Nc1ccc(CN2CCCCC2)cc1)Nc1ccc(Br)cc1Cl	/	17	7	20	9	74*	42*	39*
COc1ccc(OCc2cccc(C(=O)Nc3ccc(CN4CCCCC4)cc3)c2)cc1	47	31	15	18	-8	37	/	/
O=C1/C(=C\c2cccc(O)c2)SC(=S)N1Cc1ccccc1	20	9	-6	22	6	22	/	/
CC(=O)c1cccc(NC(=O)Nc2ccc(C(=O)N3CCCC3)cc2)c1	-2	-29	8	6	-4	52*	37	/
Cc1ccc(S(=O)(=O)NNC2=NCCCCC2)cc1	1	0	/	8	-2	-27	/	/
Cc1ccc(SCCN2CCN(C)CCC2=O)cc1	/	-13	/	-12	-10	-13	/	/
Cc1cc(C)c2c(=O)[nH]n(C3CCCCCC3)c2n1	-1	-7	2	3	-19	-21	/	/
O=C(Nc1ccccc1Cl)Nc1ccccc1Cl	1	-10	7	-4	0	15	/	/
NC(=O)C(c1ncc(C(F)(F)F)cc1Cl)c1c(Cl)cccc1Cl (centres undefined)	-5	-6	1	1	3	12	/	/
COc1ccc(Cc2[nH]n3c(=O)cc(C(C)C)nc3c2-c2ccccc2)cc1	-19	0	30	7	1	62*	62*	40*
CN(c1ccccc1)c1ccc(/C=C(\C#N)c2nnc3n2CCCCC3)cc1[N+](=O)[O-]	80*	-11	4	1	-21	66*	34	/
